Screens from PubChem BioAssay.
Most compounds without a hit are left out; they make up all but 2.2% or so of the library.
NR2E3 ag-1: human photoreceptor-specific nuclear receptor agonism | 360,000 tested, 0.35% active | AID 602229 | CHO-S Gal4-NCOR/VP16-NR2E3 two-hybrid, luciferase | inhibition of corepressor binding, % at 3.98 µM;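 active means inhibition above the mean of all tested compounds plus 3 SD, cut at about 70% in these data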;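 further: 0% = DMSO with NR2E3 transfected cells and 100% = cells lacking NR2E3 construct; higher means lower luciferase signal from less NR2E3 corepressor binding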
697 NFkB inh: inhibitors of the PMA/ionomycin-induced NF-kB reporter in 697 B cells | 697 B-cell NF-kB luciferase reporter, 16 h | 330,000 tested, 0.33% active | inhibition, % at 4 µM | AID 435022; in the data active means inhibition above about 35%
Jurkat NFkB inh: inhibitors of the PMA/ionomycin-induced NF-kB reporter in Jurkat cells; 330,000 tested, 0.53% active; inhibition, % at 4 µM; AID 435003; PMA/ionomycin-induced NF-kB luciferase reporter, luminescence; in the data active means inhibition above about 50%
miR-122 sensor: blocks miR-122 activity in Huh7 sensor cells | 340,000 tested, 0.3% active | Huh7 miR-122 Renilla luciferase sensor, 48 h; neutral wells = 0, positive control = 100 | activation (reporter increase), % at 12.5 µM;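 active means mean replicate activation score at least 90 and every replicate individually at or above 90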;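 further: higher luciferase means less miR-122 activity so hits act as miR-122 inhibitors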
NR2E3 ag-2: NR2E3 (human) agonism. AID 2300. GST-NR2E3/biotin-RetCOR TR-FRET, 1536-well. Q9Y5X4. 320,000 tested, 0.12% active. inhibition of corepressor binding, % at 4.78 µM;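 active means percent inhibition above the cutoff of mean plus 3 SD of all tested compounds, set per screening campaign, cut at about 20% in these data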;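 further: 0% = DMSO wells and 100% = biotin wells as full block of FRET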
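Material – GST-tagged NR2E3 plus biotinylated RetCOR corepressor · Quantity – NR2E3 fusion 1.35 nM · Times – 5 h incubation at 4 °C · Medium – pH 7.5 Tris-based buffer · Technique – TR-FRET, Eu(K)-anti-GST donor, streptavidin-D2 acceptor, ex 340, em 617/671 nm · Benchmarks – high control biotin, low control 0.6% DMSO · Format – 1536-well plates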
FGF22 binding: binders of recombinant human FGF22 by thermal shift; Q9HCT0; SYPRO orange fluorescence; percent of sucrose octasulfate shift, DMSO zero; activity (Tm shift, normalised), % at 9.99 µM; 340,000 tested, 1.5% active;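 active means mean Tm shift, scaled 0 neutral to 100 positive control, at about 1.3% or above, every replicate too, limit read from the data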
Target sequence (Q9HCT0 whole entry, looked up): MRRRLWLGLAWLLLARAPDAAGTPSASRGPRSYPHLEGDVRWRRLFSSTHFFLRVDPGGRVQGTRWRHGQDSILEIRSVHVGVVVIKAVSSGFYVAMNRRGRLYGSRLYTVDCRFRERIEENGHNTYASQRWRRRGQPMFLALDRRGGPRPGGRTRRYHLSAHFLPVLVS
NR2E3 ag confirm: NR2E3 agonism confirmed in two-hybrid assay | shares compounds with NR2E3 ag-1 | CHO-S mammalian two-hybrid NR2E3-NCOR, luciferase luminescence | inhibition, % at 3.98 µM | 2,300 tested, 51% active;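 active means average inhibition above a cutoff equal to the mean inhibition of all tested compounds plus one SD, cut at about 70% in these data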;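 further: 0% = DMSO in NR2E3 cells and 100% = DMSO in cells lacking NR2E3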
GAL4-VP16 luc: GAL4-VP16 reporter inhibition in NR2E3 agonist counterscreen. shares compounds with NR2E3 ag-1. CHO-S GAL4-VP16 luciferase reporter, luminescence. inhibition, % at 3.98 µM. 2,300 tested, 29% active. AID 624379;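 active means mean inhibition above a cutoff equal to the average over all tested compounds plus one standard deviation, cut at about 70% in these data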;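 further: luciferase from a UAS reporter driven by GAL4-VP16 transactivation; 0% = DMSO with VP16-transfected cells and 100% = DMSO with cells lacking VP16; higher means less reporter light so more repression of VP16 activity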
The depositor's hits bear a star; [ ] = dose if it differs, or a comment.

Screening CCOC(=O)N1CCN(C(=O)C(=O)NNC(=O)COc2ccc(Cl)c(C)c2)CC1 returned NR2E3 ag-1 3, 697 NFkB inh -17, Jurkat NFkB inh -11, miR-122 sensor -6 and NR2E3 ag-2 2.
COc1ccc(-c2cc(CCCC(=O)NCCc3ccc(OC)cc3OC)no2)cc1 was read as NR2E3 ag-1 -32, 697 NFkB inh 16, Jurkat NFkB inh 5, miR-122 sensor -8 and NR2E3 ag-2 1.
COc1ccc(CN(C)C[C@H]2Oc3ccc(NC(=O)NC4CCCCC4)cc3C(=O)N([C@H](C)CO)C[C@H]2C)cc1 was read as miR-122 sensor 6[16.7 µM] and FGF22 binding 0.
Screening COc1ccc(CN(C)C[C@H]2Oc3ccc(NS(=O)(=O)c4ccc(Cl)cc4)cc3C(=O)N([C@@H](C)CO)C[C@H]2C)cc1 returned miR-122 sensor -2[16.7 µM] and FGF22 binding 0.
CCOC(=O)C1=C(C)NC2=C(C(=O)CC(C)(C)C2)C1c1ccc(N(C)C)cc1 (centres undefined) was read as NR2E3 ag-1 -7, 697 NFkB inh -1, Jurkat NFkB inh -3, miR-122 sensor 10 and NR2E3 ag-2 1.
For c1csc(CCNc2ncnc3sc4c(c23)CCC4)c1 the results were NR2E3 ag-1 93*, 697 NFkB inh -12, Jurkat NFkB inh 31, miR-122 sensor -4, NR2E3 ag-2 0, FGF22 binding 0, NR2E3 ag confirm 98* and GAL4-VP16 luc 87*.
`Cc1ccc(S(=O)(=O)N2CCCCC2)cc1NCC(=O)Nc1ccc(Br)cc1F` gave NR2E3 ag-1 54, miR-122 sensor 8, FGF22 binding 1, NR2E3 ag confirm 81* and GAL4-VP16 luc 72*.
`CCN(CC)C(=O)C1CCN(S(=O)(=O)c2ccc3oc4ccccc4c3c2)CC1` gave NR2E3 ag-1 77*, 697 NFkB inh -22, Jurkat NFkB inh 14, miR-122 sensor 12, NR2E3 ag-2 0, FGF22 binding 0, NR2E3 ag confirm 65 and GAL4-VP16 luc 58.
Screening Cc1cc(C)cc(NC(=O)CCc2nc3sc4c(c3c(=O)[nH]2)CCCC4)c1 returned NR2E3 ag-1 84*, 697 NFkB inh 32, Jurkat NFkB inh 12, miR-122 sensor 34, NR2E3 ag-2 1, FGF22 binding 0, NR2E3 ag confirm 96* and GAL4-VP16 luc 16.
For COC(=O)[C@]1(Cc2ccccc2)N[C@H](CN(C)C(=O)Nc2ccc(F)cc2)[C@@H]2C(=O)N(C)C(=O)[C@@H]21 the results were NR2E3 ag-1 4, 697 NFkB inh -3, Jurkat NFkB inh -5 and FGF22 binding 0.
For CN1CCN(C(=O)c2cc3c(c(-c4cccc(-c5ccccc5F)c4)n2)[C@@H](CCO)N([S@](=O)C(C)(C)C)C3)CC1 the results were FGF22 binding 0.
CCc1cc(-c2nnn(CCC3COCCO3)c2CC)ccc1-c1cn(Cc2ccccc2)nn1 (centres undefined) was read as NR2E3 ag-1 76*, miR-122 sensor 17, FGF22 binding 0, NR2E3 ag confirm 76* and GAL4-VP16 luc 66.
